Screening results as filed in PubChem BioAssay.
Rtt109 Vps75: inhibitors of C. albicans Rtt109/Vps75 HAT, primary screen, biochemical, ThioGlo CoA-SH fluorescence, plate reader | Histone acetyltransferase RTT109 (Candida albicans (strain SC5314 / ATCC MYA-2876)), … | purified Rtt109/Vps75, 4 h | inhibition, % at 34.9 µM | hit rate 0.16% among 330,000 | AID 540336, 2011;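 active = inhibition of at least 50% in every replicate; inconclusive = best replicate reaches 50% inhibition but some replicates fall short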
Target sequence (Q5AAJ8 whole entry, looked up): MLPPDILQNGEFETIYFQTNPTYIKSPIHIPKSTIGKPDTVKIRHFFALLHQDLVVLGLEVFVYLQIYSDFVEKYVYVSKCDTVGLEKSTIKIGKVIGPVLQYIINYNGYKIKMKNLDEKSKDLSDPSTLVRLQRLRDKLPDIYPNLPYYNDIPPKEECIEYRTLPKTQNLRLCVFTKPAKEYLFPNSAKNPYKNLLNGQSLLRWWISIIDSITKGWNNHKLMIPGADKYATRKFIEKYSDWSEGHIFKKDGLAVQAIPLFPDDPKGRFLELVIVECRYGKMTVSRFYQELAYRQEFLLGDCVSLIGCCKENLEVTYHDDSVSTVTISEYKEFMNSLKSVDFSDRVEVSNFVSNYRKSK
ALR H2O2 inh: inhibitors of human ALR sulfhydryl oxidase, primary screen, biochemical, H2O2 detection, HRP-luminol luminescence, single point; FAD-linked sulfhydryl oxidase ALR (Homo sapiens), P55789; purified ALR, DTT oxidation; inhibition, % (no concentration beside the values); hit rate 3.8% among 290,000;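 active = mean replicate inhibition above about 79%, with every replicate also reaching it, limit read from the data; inconclusive = only one of the two criteria met; inactive = mean below limit and not every replicate reaching it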
PfM18AAP inh-1: PfM18AAP inhibitors, malaria aminopeptidase, primary screen, biochemical, QFRET, recombinant enzyme | inhibition, % at 7.35 µM | AID 1822, 2009 | M18 aspartyl aminopeptidase (Plasmodium falciparum 3D7) | hit rate 1.2% among 290,000 | H-Glu-NHMec fluorogenic cleavage;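 active = inhibition above the campaign mean inhibition over all tested compounds plus 3 SD, cut at about 28% in these data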;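 note: 0% = plate median of test compound wells and 100% = 2 mM ZnCl2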
FAS TE block: FAS thioesterase domain inhibitors, primary screen, biochemical, fluorescence intensity, uHTS; inhibition, % at 15 µM; recombinant FAS-TE, OMFH fluorogenic substrate, fluorescence endpoint; AID 602261, 2012; hit rate 0.67% among 360,000;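 active = compounds whose normalised, plate-corrected inhibition of enzyme fluorescence in the single-dose primary screen is 50% or more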;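 note: 0% = DMSO with enzyme and 100% = substrate without enzyme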
HDAC3 inh: HDAC3 deacetylase inhibitors, primary screen, biochemical, fluorescence, cell-free homogeneous. AID 2718, 2010. inhibition, % at 8.3 µM. hit rate 0.15% among 320,000. recombinant HDAC3, fluorogenic peptide/trypsin coupled. Histone deacetylase 3 (Homo sapiens), O15379; in the data active = inhibition above about 26%, passing the limit was not always enough; inconclusive = no clear call, values can overlap the other calls
Target sequence (O15379 whole entry, looked up): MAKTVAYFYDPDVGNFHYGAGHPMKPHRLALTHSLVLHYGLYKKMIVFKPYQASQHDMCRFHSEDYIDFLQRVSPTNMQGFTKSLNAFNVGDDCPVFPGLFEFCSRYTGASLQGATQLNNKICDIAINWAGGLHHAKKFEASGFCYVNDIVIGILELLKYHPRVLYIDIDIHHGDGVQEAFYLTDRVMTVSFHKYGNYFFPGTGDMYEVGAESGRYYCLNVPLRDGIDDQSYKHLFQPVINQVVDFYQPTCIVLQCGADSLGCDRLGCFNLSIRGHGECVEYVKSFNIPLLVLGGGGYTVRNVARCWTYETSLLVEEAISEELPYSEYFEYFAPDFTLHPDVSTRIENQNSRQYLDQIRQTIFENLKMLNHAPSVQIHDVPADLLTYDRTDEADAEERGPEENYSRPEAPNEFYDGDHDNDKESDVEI
UCH37 inh: inhibitors of human UCH37 deubiquitinase, primary screen, biochemical, Ub-AMC cleavage, fluorescence. purified proteasome/UCH37. Ubiquitin carboxyl-terminal hydrolase isozyme L5 (Homo sapiens), Q9Y5K5. hit rate 0.33% among 330,000. inhibition, % (concentration not given with the values);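 active = mean inhibition over replicate wells above about 20%, limit read from the data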;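 note: 0% = compound-free wells with enzyme and 100% = wells lacking proteasome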
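Signal – fluorescence, ex 355 nm, em 460 nm · System – Proteasome-bound UCH37 · Input – 0.15 nM proteasome as dispensed · Timing – 30 min preincubation with enzyme, 25 min cleavage at room temperature · Read-out basis – percent inhibition of cleavage signal versus uninhibited and no-proteasome wells · Medium – Tris-HCl pH 7.4 with ATP-MgCl2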
PfM18AAP inh-2: PfM18AAP inhibitors, malaria aminopeptidase, confirmation, biochemical, QFRET, recombinant enzyme, triplicate; shares compounds with PfM18AAP inh-1; H-Glu-NHMec fluorogenic cleavage; inhibition, % at 7.35 µM; hit rate 28% among 2,400; AID 2170, 2009;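 active = mean inhibition over replicate wells above the hit cutoff set for the earlier primary screen, cut at about 29% in these data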;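 note: 0% = median of test compound wells and 100% = 2 mM ZnCl2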
CTSL1 confirm: cathepsin L1 inhibitors, retest, confirmation, counter-screen for PFM18AAP inhibitor project, biochemical, QFRET, triplicate | shares compounds with PfM18AAP inh-1 | purified cathepsin L1, Z-Leu-Arg-MCA fluorescence | inhibition, % at 5.96 µM | 2,400 tested, under 10 active | AID 2178, 2009;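 active = average inhibition across replicates above the hit cutoff set in the earlier primary screen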;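 note: 0% = median of test compound wells and 100% = Z-Phe-Ala-diazomethylketone 1 µM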
An asterisk follows results filed as active; ? = inconclusive; / = no result given; ! = not active in a repeat. Only some compounds are listed: those with a hit (about 4.6% of all), similar ones and a draw of the others.

SMILES | Rtt109 Vps75 | ALR H2O2 inh | PfM18AAP inh-1 | FAS TE block | HDAC3 inh | UCH37 inh | PfM18AAP inh-2 | CTSL1 confirm
Clc1ccc(CON=Cc2cccs2)cc1 | / | / | / | / | / | 1.2 | / | /
CCOC(=O)CS(=O)(=O)c1nc(-c2ccc(F)cc2)cc(C(F)(F)F)n1 | -6.0 | 33.8 | -13.0 | 28.3 | 9.8 | 3.0 | / | /
CCn1cc(C=NO)c(C)n1 | / | / | / | / | / | 4.3 | / | /
COc1cc(C(=O)NNc2nc3cc4c(cc3s2)OCO4)cc(OC)c1OC | 1.1 | 99.2* | 40.6* | 1.2 | 0.5 | 1.9 | 16.4 | -6.2
O=C(Cc1ccccc1)n1nc(-c2ccco2)nc1SCc1ccccc1 | -11.9 | 3.4 | 3.8 | 3.1 | 6.4 | 2.9 | / | /
CC(=O)N1CC[n+]2c(-c3ccc(Cl)cc3)csc21 | 23.0 | 98.5* | 38.8* | -139.9 | 13.2 | 0.9 | 4.8 | -10.4
Cc1ccc[n+](-c2[nH]c(=O)sc2C=N/N=C(\[O-])CCn2c3ccccc3c3ccccc32)c1 | / | / | / | / | / | 2.5 | / | /
O=C(c1ccc(SCc2ccco2)c([N+](=O)[O-])c1)N1CCOCC1 | 0.3 | 2.3 | 34.5* | -0.5 | -1.1 | 4.4 | -35.6 | -6.1
CCN(CCCNC(=O)C1CCC(=O)N1Cc1ccccc1Cl)c1cccc(C)c1 (centres undefined) | -2.0 | 98.9* | 36.8* | 4.1 | -4.6 | 4.0 | -22.6 | -0.7
O=C(O)c1cccc(NN=Cc2sc(N3CCOCC3)nc2-c2ccccc2)c1 | / | / | / | / | / | -7.6 | / | /
COc1ccc(-n2c(Cn3nnc4ccccc43)n[nH]c2=S)cc1 | 1.5 | / | 38.5* | -8.7 | / | 1.5 | 11.3 | 0.3
Nc1ccc(C(=O)Oc2ccc([N+](=O)[O-])cc2)c(O)c1 | / | 4.7 | 18.8 | / | 5.0 | / | -52.2 | -2.6
S=c1[nH]nc(-c2ccncc2)n1N=C/C=C/c1ccccc1 | / | / | / | / | / | 8.0 | / | /
O=C(c1ccccc1)c1c[nH]c(C(=O)NNc2cccc(Cl)n2)c1 | 6.7 | -4.4 | 52.1* | -0.4 | 3.3 | -1.2 | 31.2* | -0.6
O=C1/C(=C/c2cccnc2)CCc2c1[nH]c1ccccc21 | -1.4 | -10.7 | -4.2 | -1.1 | 5.6 | 2.9 | / | /
CC(=O)c1c(C)[nH]c(C(=O)NCCc2ccc(Cl)cc2)c1C | -7.8 | / | 60.6* | 1.0 | 4.0 | 6.1 | -47.4 | -1.2
COc1ccc(OCC(=O)NN=Cc2cccn2-c2cccc(C(=O)O)c2)cc1 | / | / | / | / | / | 12.0 | / | /
Cc1cc(C)nc(SCNC(=O)c2ccc(F)cc2)n1 | -4.3 | -2.4 | 50.0* | -6.7 | 1.3 | 1.8 | -18.1 | 5.1
CCCOc1ccc(/C=c2\sc3ncnn3c2=O)cc1 | 3.0 | 0.2 | 73.1* | -4.8 | -3.7 | / | 38.9* | 2.9
COc1ccc(C(C[N+](=O)[O-])c2c(-c3ccccc3)cc3ccccn23)cc1OC (centres undefined) | 12.8 | 9.0 | 21.3 | 0.7 | 2.8 | -9.6 | / | /
O=C(NC1(C(F)(F)F)Oc2ccccc2O1)N1CCCC1 | 0.3 | / | 75.4* | -5.1 | 4.8 | 4.9 | 45.3* | -1.5
Cc1[nH]n(-c2ccc(F)cc2)c(=O)c1C=Nc1sc2c(c1C#N)CCCC2 | / | / | / | / | / | 0.9 | / | /
CC1(C)C2([N+](=O)[O-])CN3CC1([N+](=O)[O-])CN(C2)C3c1ccc(O)c(O)c1 (centres undefined) | -10.2 | 18.7 | 77.0* | -4.4 | -4.8 | 0.4 | 84.2* | 3.7
C=CCOc1ccccc1C=c1sc2nc(=O)c(C)nn2c1=O | / | / | / | / | / | 2.5 | / | /
S=C(c1ccc(Br)cc1)N1CCN(Cc2ccccc2)CC1 | 4.3 | -4.2 | 42.5* | 16.4 | 2.7 | 5.3 | -1.2 | -0.8
SMILES | Rtt109 Vps75 | ALR H2O2 inh | PfM18AAP inh-1 | FAS TE block | HDAC3 inh | UCH37 inh | PfM18AAP inh-2 | CTSL1 confirm
CC(=O)Oc1ccc(C(=O)OCC(=O)c2c(N)n(C)c(=O)n(C)c2=O)cc1OC(C)=O | -5.5 | 98.7* | 42.5* | -1.4 | -8.5 | 3.7 | 1.3 | -4.7
CCOC(=O)c1c(-c2cccc3ccccc23)csc1NC(=O)C1C2CCC(O2)C1C(=O)O (centres undefined) | 8.3 | / | -6.3 | -8.7 | 2.4 | 1.4 | / | /
O=C(Cn1cc([N+](=O)[O-])cn1)N1CCN(c2ccccc2)CC1 | -4.7 | 27.3 | 5.3 | 12.6 | 7.8 | 2.7 | / | /
O=C(CSc1ccc2ccccc2c1)Nn1cnnc1 | -15.2 | 50.8 | 65.2* | -4.6 | -0.6 | 2.3 | 50.7* | 0.5
O=C(O)C1CC(c2ccccc2)=Nc2ccccc2S1 (centres undefined) | -18.5 | / | 11.3 | -2.7 | / | 5.2 | / | /
O=C(C1=C[C@H](c2ccc3c(c2)OCO3)C[C@H](OCc2ccc(CO)cc2)O1)N1CCCCCCC1 | 2.5 | -13.1 | 32.7* | 0.3 | 11.3 | -0.3 | -21.9 | 1.6
CC1CC(C)(C)NC(=S)N1CCC(=O)N1CCN(c2ccccc2)CC1 (centres undefined) | 4.1 | ? | 2.8 | -1.4 | -10.8 | -2.5 | / | /
O=C(Cc1cccs1)N1CCN=C1SCc1ccccc1Cl | 3.5 | / | -11.2 | 18.2 | 1.7 | 1.2 | / | /
CN(C)c1ccc(C(=NO)c2ccccc2)cc1 | / | / | / | / | / | 1.8 | / | /
O=C(Nc1ccc(C(=O)O)cc1)/C(=C\c1ccco1)NC(=O)c1ccco1 | 3.0 | 40.3 | 32.3* | -4.9 | 1.2 | 12.2 | -43.9 | 1.4
COc1ccc(-n2c(Cn3nnc4ccccc43)nnc2SCC(=O)O)cc1 | -10.9 | -10.3 | -8.5 | -2.4 | -1.7 | -0.4 | / | /
COc1ccc(NC(=O)/C(Cl)=C(/Cl)S(=O)Cc2ccccc2)cn1 (centres undefined) | 10.0 | -6.5 | -82.4 | 39.3 | 0.9 | 4.1 | / | /
Cc1onc(-c2c(Cl)cccc2Cl)c1CON=C(C#N)c1c(Cl)cccc1Cl | / | / | / | / | / | 0.7 | / | /
CC(C)c1ccc(S(=O)(=O)N2CCN(CC(=O)c3ccc(O)c(O)c3)CC2)cc1 | 12.1 | 99.1* | 67.3* | 1.0 | -0.4 | / | 35.6* | 6.8
C/C(=N\Nc1ccc2nncn2n1)c1ccc(Br)s1 | 0.0 | / | 50.3* | -0.1 | 1.6 | / | -29.2 | 3.0
CCN(CC)c1ccc(-n2c(C)cc(C=O)c2C)cc1 | 0.9 | 98.4* | 33.2* | 9.1 | 1.2 | 4.0 | -46.9 | 0.0
Cn1c(NCc2ccccc2O)nc2ccccc21 | -2.2 | 59.5 | -18.4 | 0.2 | -0.4 | -0.9 | / | /
O=C(Nc1ccccc1)ON=Cc1ccccc1Cl | / | / | / | / | / | 1.5 | / | /
COc1cc(C=NN=C2SC(CC(=O)O)C(=O)N2c2ccc(O)cc2)ccc1O (centres undefined) | / | / | / | / | / | 2.7 | / | /
Cc1ccc(-c2c(C(=O)NN=Cc3cccnc3)nnn2-c2nonc2N)cc1 | / | / | / | / | / | 1.6 | / | /
Cc1ccc(NC(=O)CCCC(=O)O)c(Br)c1 | 4.3 | 6.5 | 2.4 | -3.7 | 0.8 | 0.9 | / | /
COc1cc(CNc2ccc3[nH]c(=O)[nH]c3c2)ccc1OCc1ccccc1 | 6.4 | 68.0 | -32.9 | 0.9 | 7.1 | -4.1 | / | /
Cc1cccc(C)c1-n1c(C)cc(C=NNc2ccc([N+](=O)[O-])cn2)c1C | / | / | / | / | / | 3.7 | / | /
